Here are results for 167 variants from the RNAGym collection of RNA variant scans (doi:10.1101/gad.245936.114).

To fix the notation:
B1: tRNA (parent)
chain: CUCUCGGUAGCCAAGUUGGUUUAAGGCGCAAGACUUUAAUUUAUCACUACGAAAUCUUGAGAUCGGGCGUUCGACUCGCCCCCGGGAGAUUUUUUCCUCGAGCAA

Variants at the floor of the assay were thinned out. A value given as a limit tells only on which side of the number the result lay.

This data set covers variants of B1. The experiment in a line: nonsense suppression (GFP-seq) (ratio to wild type); higher = more function; SUP4oc tRNA, yeast GFP reporter sort-seq. A digest of the protocol:
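To measure nonsense suppression, tRNA variants from a library carrying ~3% random mutations were integrated into the yeast genome alongside RFP and a GFP ochre reporter under galactose control. Growth took place in raffinose/galactose medium supplemented with 80 mg/L adenine, followed by sorting into GFP/RFP bins and Illumina sequencing of each bin (phred ≥30). For each variant with ≥100 reads and ≥30 cells, the bin median GFP/RFP values were weighted by its estimated cell share per bin and referenced to the unmutated parent tRNA.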
For U55C C64G, the nonsense suppression amounted to 0.0515. The value for G59C G85A was 0.114; that for G61A A87G was 0.197.

G61A A87U: the nonsense suppression is 0.181.

In the case of U57C C79U, the nonsense suppression is at most 0.026. The value for A60U G67A was 0.0457; that for A54C A87G was 0.59; that for G61C C68U was 0.633.

Consider A60U C68U, for which the nonsense suppression is 1.1. The same measure for U55C: 1.09.

On to C56U G88U, for which the nonsense suppression was at most 0.026. As to A54U G65A, the nonsense suppression came out at 0.0335. The value for G59U U70C C72A was at most 0.026; that for G59C G66U C83A A87C was at most 0.026; that for U57A U58C C81G was at most 0.026. As to A54U C79U, the nonsense suppression was 0.571. The value for A60U C79U was 0.761; that for A60U U71G was at most 0.026; that for C34U U63C G85C was at most 0.026.

Regarding G59C C68A G88U A89C, the nonsense suppression was at most 0.026. The value for U57C G73A was 0.0414. The value for A60G G66U was 0.0286; that for A60U A87G was 1.02. For G61C C80U, the nonsense suppression turned out to be 0.731. The same measure for G61A C79U: 0.209; for G61A C79G: at most 0.026; for G61C C79U: 0.202.

A60G C64G: the nonsense suppression is at most 0.026. Turning to G61C G65A C68U, the nonsense suppression is at most 0.026.

Turning to G61C A74U C83G, the nonsense suppression is at most 0.026. In the case of C34G C72A, the nonsense suppression is at most 0.026. The same measure for G59C C75G: at most 0.026; for U58G C77U: at most 0.026; for U35A U57G C81U G85C A87U: at most 0.026.

For A54U G69C C81G, the nonsense suppression is at most 0.026. The same measure for U55C U58G: at most 0.026; for G59U: 0.116. The value for A54C G86C was 0.0725; that for U58G U70C was at most 0.026.

Consider G61A G69A, for which the nonsense suppression was 0.0276. With G61A G69C, the nonsense suppression was determined as 0.0625. The value for A60G C82A was 0.0331; that for U55A C56A C64A U70C was at most 0.026.

For A60C C75U, the nonsense suppression was found to be 0.167. The same measure for A54U A62G: 0.0321. The same measure for C56A U63G: at most 0.026.

As to U55A G85C, the nonsense suppression was at most 0.026. The same measure for A54C U76G A89G: at most 0.026; for U58A U70C A74G: at most 0.026. The same measure for A54C G69C C75U U76G G85C: at most 0.026; for G61A G65A: 0.127. The same measure for G61A A89C: 0.0288. Turning to G61A A89G, the nonsense suppression was 0.0396. The value for A54C U63A was 0.377.

On to A54C U63G, for which the nonsense suppression is 0.0506. The value for A54C U63C was 0.729. As for A60C G73C, the nonsense suppression amounted to 0.0519.

A60C G73U: the nonsense suppression was 0.049.

As to U55G A89U, the nonsense suppression was at most 0.026.

For the variant U57G U70G, the nonsense suppression was at most 0.026.

As for U55C G84U, the nonsense suppression was 0.0453.

As to A54U A89C, the nonsense suppression was at most 0.026. The same measure for A60C G84C: 0.0911.

Take U35C A74G: the nonsense suppression was at most 0.026.

As for G61C C77U, the nonsense suppression amounted to 0.0267.

G61C C77G: the nonsense suppression turned out to be 0.0296. The same measure for U55G U63A G86C: at most 0.026; for U57G C68G C75G: at most 0.026. The same measure for U57A C75U: 0.03; for U57A C75A: 0.681. The value for A54C C64U was 0.0402; that for A54C A74C was at most 0.026.

Consider A54C A74G, for which the nonsense suppression turned out to be 0.0575. The value for U58A U70C G86C A89C was at most 0.026; that for A54U G67A was 0.0673. The same measure for A60U G65C C81G: 0.203; for A54U G61A: 0.611. The same measure for A54U G61U: 1.16; for G61A G67A G73C: at most 0.026.

As for C34U A62G, the nonsense suppression was at most 0.026.

As for C56G G61C G88U, the nonsense suppression is at most 0.026. The value for A60U A62G was 0.112; that for C34G G78A C81G was at most 0.026. The same measure for U58A A60C: 0.0508.

As for U57A, the nonsense suppression came to 0.0873.

Regarding U35C G73A, the nonsense suppression was at most 0.026. The same measure for C56G A62G: at most 0.026. The value for A54U G84U was 0.0565.

C34G G69C: the nonsense suppression is at most 0.026. The value for U58C A89C was at most 0.026; that for A54C C82U was 0.211. With G59U A89G, the nonsense suppression was at most 0.026. The same measure for A54C G84U: 0.0301; for U55A U71A: at most 0.026. The same measure for C34G U55C: 0.276. The value for U55C U76A was 0.15. In the case of G61C C75A, the nonsense suppression came out at 1.06. Turning to G61C C75G, the nonsense suppression turned out to be 1.21.

On to A60U G65U A74C C82A, for which the nonsense suppression was at most 0.026. The same measure for U35A G59A G67A: at most 0.026; for G59C G61C: at most 0.026. The same measure for G59A U76G C77A: at most 0.026. A54C G65U: the nonsense suppression was found to be 0.0425.

Turning to U55C C75U, the nonsense suppression was 0.903. The same measure for U55C C75A: 1.05; for U55C C75G: 1.16; for A54U C56A C72U: at most 0.026. The value for U57C G85A was 0.757.

With G59U A74C C82U, the nonsense suppression is at most 0.026.

As to A60C G61U, the nonsense suppression was found to be 0.768. The value for G59C U63A G66A C68U C72A was at most 0.026. The same measure for A60C G67A: at most 0.026; for A54G G61A U76C C77G: at most 0.026. The value for C34U C81A G88C was at most 0.026. Turning to U57G U71A, the nonsense suppression is at most 0.026. The same measure for G61A U76G: 0.0268; for G61A U76C: 0.775; for G59A G84C: at most 0.026.

For the variant U55A U70C, the nonsense suppression was at most 0.026. The value for U35C C83G was at most 0.026; that for U55C G61A was 0.194. The same measure for G61A U63C: 0.728. Consider G61A U63A, for which the nonsense suppression turned out to be 0.304. The same measure for G61A U63G: 0.227; for A54C C75U: 1.22.

Regarding A54C C75G, the nonsense suppression worked out at 1.15. The value for C34G U70G was at most 0.026.

Consider A60C A62U, for which the nonsense suppression is 0.0785. The same measure for U57A U63C: 0.0744; for C34G U57A: at most 0.026; for G61C C81G: 0.248. The value for U55C G65A was 0.0796; that for C56A U71A was at most 0.026. The value for U55G A74U was at most 0.026. As for C34G A74U, the nonsense suppression was at most 0.026.

In the case of A54C U58A, the nonsense suppression was determined as 0.135. The same measure for U57A G84U: 0.0408. Take C34G C64U: the nonsense suppression is at most 0.026.

With U55A C64G, the nonsense suppression was at most 0.026. As to U35G C68G C82U, the nonsense suppression is at most 0.026. The value for G59A C75A was 0.717. The same measure for C34U G69A A89C: at most 0.026.

As to C34U C77G C79G A89U, the nonsense suppression is at most 0.026. The value for A54C U57A was 0.0382; that for U55A G67U was at most 0.026.

For G61A C68G, the nonsense suppression amounted to 0.0366. The value for G61A C68U was 0.609; that for U35G U55C G61C G73U was at most 0.026; that for A54U A87G was 0.867. The value for A54G C72A was at most 0.026; that for U55C G73U was 0.0422. The same measure for U55C G73A: 0.0331; for A54U C56G C72A: at most 0.026; for G61C C64U C68G G84A: at most 0.026. In the case of A54C C80G, the nonsense suppression is 0.0733. The value for A54C C80U was 0.194; that for A54C was 1.16; that for A54U was 1.04. The same measure for G59U A62C A89G: at most 0.026.

In the case of C34U U70A, the nonsense suppression is at most 0.026. A54U C81A: the nonsense suppression was at most 0.026.

In the case of A54C G85C, the nonsense suppression was found to be 0.0904.

For the variant A60U G78C G85A, the nonsense suppression came out at 1.16. The same measure for U57C A89G: at most 0.026; for C34U G65A U70A: at most 0.026.

Turning to U35A U70C G73U C81U, the nonsense suppression is at most 0.026. The value for C56U U58C G66U was at most 0.026.
